The IC50 is the concentration that inhibits the measured activity by half.

Series [1] is described as follows: Lipophilicity at pH 5. To be noted: buffer, read-out: Log D5.0. The class given is physicochemical. The method in brief:
(§1)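 Octanol/buffer shake partition: phosphate buffer pH 7.4 or acetate buffer pH 5.0, phases mutually presaturated; compound at 50–250 μg/mL in buffer. Aqueous phase shaken with octanol 30 min, centrifuged 3000 rpm 10 min. Aqueous peak areas before and after partitioning by reversed-phase C8 HPLC (acetonitrile–acetate pH 4, 80:20; 60 °C; UV 254 nm).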

Series [2] is described as follows: Lipophilicity at pH 7.4. The class given is physicochemical. To be noted: buffer, read-out: Log D7.4. In short, it runs like this: as §1
The subject of series [3] is L6. Kind of series: In vitro cytotoxicity against mammalian L6 cells was determined. To be noted: Rattus norvegicus. The class given is functional, cell-based. The method in brief: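 L6 cells, 10⁴ per well, exposed to a range of inhibitor concentrations for up to 5 days. Proliferation read by XTT colorimetric assay; inhibition relative to DMSO-treated controls; IC50 reported.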

Series [4] has as its system Plasmodium falciparum. Nature of the series: In vitro antimalarial activity against Thai strain of Plasmodium falciparum. The class given is functional, organism-based. The method in brief:
(§2)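 P. falciparum kept on human erythrocytes; CQ-sensitive Thai and CQ-resistant FcB1 and K1 strains. Drugs diluted serially in culture medium, added to asynchronous cultures (1% parasitemia, 1% hematocrit) for 24 h at 37 °C, then 0.5 μCi [³H]hypoxanthine per well for 24 h more. Uptake compared with drug-free controls; IC50 from concentration–response curve, mean ± SD of independent experiments. DMSO ≤0.1%.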

Series [5] concerns Plasmodium falciparum. Kind of series: In vitro antimalarial activity against Plasmodium falciparum FcB1. Type of series: functional, organism-based. In short, it runs like this:
as §2

For series [6], the system named is Plasmodium falciparum. Nature of the series: In vitro antimalarial activity against Plasmodium falciparum K1. Type of series: functional, organism-based. In short, it runs like this: as §2
Series [7] is described as follows: Food vacuolar accumulation ratio was determined. Type of series: functional. The method in brief:
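Calculated, not measured: VAR from the compound's pKa values, assuming vacuolar pH 5.0 and external pH 7.4.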

The subject of series [8] is Plasmodium falciparum. Nature of the series: Resistance index as ratio of IC50 for Plasmodium falciparum FcB1 and Thai strains. Type of series: functional.
Series [9] concerns Plasmodium falciparum. Kind of series: Resistance index as IC50 for Plasmodium falciparum K1 and Thai strains. Type of series: functional.
For series [10], the system named is L6. Nature of the series: Selectivity IC50 index against Plasmodium falciparum K1 compared to L6 cells. Type of series: functional.

For `Clc1ccc2nc(NCCCN3CCN(CCCNc4nc5ccc(Cl)cc5n5cccc45)CC3)c3cccn3c2c1`, the logD worked out at 3.43 in series [1] and 4.92 in series [2]. The half-maximal inhibitory concentration (IC50) with L6 [3] was found to be 4010 nM; in the series on Plasmodium falciparum [4], 280 nM; with Plasmodium falciparum [5] it was 640 nM; with Plasmodium falciparum [6] it was 480 nM. The Ratio came to 2100 in [7], 2.3 in the series with Plasmodium falciparum [8], 1.7 with Plasmodium falciparum [9] and 8.2 in the series with L6 [10].

As for `COc1ccc2c(c1)nc(NCCCN1CCN(CCCNc3nc4cc(OC)ccc4n4cccc34)CC1)c1cccn12`, the figures for the logD in series [1] and in [2] were 2.15 and 3.72, respectively. Also, the IC50 in the series with L6 [3] is 1320 nM; with Plasmodium falciparum [4] it was 30 nM; with Plasmodium falciparum [5], 130 nM; with Plasmodium falciparum [6], 80 nM. Moreover, the Ratio turned out to be 187000 in [7], 4.3 in the series with Plasmodium falciparum [8], 2.7 in the series with Plasmodium falciparum [9] and 17.4 with L6 [10].

For the compound `CCN(CC)CCCC(C)Nc1nc2ccccc2n2cccc12` (stereo not given), the IC50 was over 20000 nM in the series with L6 [3], 2950 nM in the series on Plasmodium falciparum [4], 4970 nM in the series with Plasmodium falciparum [5] and 4340 nM in the series with Plasmodium falciparum [6]. Also, the results for the Ratio in the series on Plasmodium falciparum [8], with Plasmodium falciparum [9] and in the series on L6 [10] were 1.7, 1.5 and over 4.6, respectively.

On to `c1ccc2c(c1)nc(NCCCN1CCN(CCCNc3nc4ccccc4n4cccc34)CC1)c1cccn12`, for which the logD in series [1] was 1.31; in series [2] it was 2.52. Also, the IC50 is 5040 nM in the series with L6 [3], 80 nM in the series with Plasmodium falciparum [4], 290 nM in the series on Plasmodium falciparum [5] and 370 nM in the series on Plasmodium falciparum [6]. Also, the Ratio in series [7] came to 409000; in the series with Plasmodium falciparum [8] it was 3.6; in the series on Plasmodium falciparum [9], 4.6; with L6 [10] it was 13.6.

As to `COc1ccc2nc(NCCCN3CCN(CCCNc4nc5ccc(OC)cc5n5cccc45)CC3)c3cccn3c2c1`, the logD in series [1] amounted to 1.88; in series [2], 4.67. Also, the half-inhibitory concentration (IC50) was found to be 4060 nM with L6 [3], 40 nM in the series on Plasmodium falciparum [4], 130 nM with Plasmodium falciparum [5] and 80 nM in the series with Plasmodium falciparum [6]. Further, the Ratio in series [7] turned out to be 72500; with Plasmodium falciparum [8], 3.2; in the series with Plasmodium falciparum [9], 2; in the series with L6 [10], 52.7.

Consider `COc1ccc2nc(NCCCNCCCNc3nc4ccc(OC)cc4n4cccc34)c3cccn3c2c1`, for which the figures for the logD in series [1] and in series [2] were 0.93 and 2.58, respectively. Moreover, the IC50 came to 3620 nM with L6 [3], 140 nM in the series on Plasmodium falciparum [4], 300 nM in the series with Plasmodium falciparum [5] and 330 nM in the series with Plasmodium falciparum [6]. Besides, the Ratio was determined as 41700 in series [7], 2.1 with Plasmodium falciparum [8], 2.4 with Plasmodium falciparum [9] and 11 with L6 [10].

As for `COc1ccc2c(c1)nc(NCCCN1CCN(CCCNc3nc4cc(OC)ccc4n4c(Cl)ccc34)CC1)c1ccc(Cl)n12`, the logD in [1] came to 4.17; in [2], 5.74. Moreover, the concentration for half-maximal inhibition (IC50) in the series on L6 [3] turned out to be 3070 nM; in the series with Plasmodium falciparum [4] it was 250 nM; with Plasmodium falciparum [5], 720 nM; in the series on Plasmodium falciparum [6], 330 nM. Moreover, the Ratio in series [7] was 900; in the series on Plasmodium falciparum [8] it was 2.9; in the series on Plasmodium falciparum [9] it was 1.32; with L6 [10], 9.3.

Take `COc1ccc2c(c1)nc(NCCCNCCCNc1nc3cc(OC)ccc3n3cccc13)c1cccn12`: the values for the logD in [1] and in series [2] were 0.8 and 2.76, respectively. For the same compound, the IC50 worked out at 2980 nM in the series with L6 [3], 40 nM with Plasmodium falciparum [4], 190 nM in the series on Plasmodium falciparum [5] and 110 nM in the series with Plasmodium falciparum [6]. The Ratio is 104000 in [7], 4.7 in the series with Plasmodium falciparum [8], 2.7 with Plasmodium falciparum [9] and 26.6 in the series with L6 [10].

Regarding `CCN(CC)CCCC(C)Nc1nc2cc(OC)ccc2n2cccc12` (stereo not given), the half-inhibitory concentration (IC50) was over 20000 nM in the series on L6 [3], 830 nM with Plasmodium falciparum [4], 2470 nM in the series with Plasmodium falciparum [5] and 1780 nM with Plasmodium falciparum [6]. The Ratio is on record as 3 in the series with Plasmodium falciparum [8], 2.1 in the series on Plasmodium falciparum [9] and over 11.2 with L6 [10].

For the compound `CCN(CC)CCCC(C)Nc1nc2ccc(Cl)cc2n2cccc12` (stereo not given), the 50% inhibitory concentration (IC50) was found to be 17300 nM in the series on L6 [3], 1940 nM in the series with Plasmodium falciparum [4], 4790 nM with Plasmodium falciparum [5] and 3060 nM in the series on Plasmodium falciparum [6]. Besides, the Ratio turned out to be 2.5 with Plasmodium falciparum [8], 1.6 with Plasmodium falciparum [9] and 5.6 in the series with L6 [10].

For `c1cnc2c(c1)nc(NCCCN1CCN(CCCNc3nc4cccnc4n4cccc34)CC1)c1cccn12`, the logD is 2.22 in series [1] and 5.05 in series [2]. For the same compound, in the series with Plasmodium falciparum [5], inhibition was half-maximal at 1090 nM (IC50). Moreover, in [7], the Ratio worked out at 100.

Turning to `COc1ccc2nc(NCCCN(C)CCCNc3nc4ccc(OC)cc4n4cccc34)c3cccn3c2c1`, the logD in [1] came out at 0.41; in [2], 3.41. Besides, the IC50 is 3790 nM in the series with L6 [3], 120 nM with Plasmodium falciparum [4], 320 nM in the series on Plasmodium falciparum [5] and 200 nM with Plasmodium falciparum [6]. The Ratio was found to be 42100 in series [7], 2.7 in the series with Plasmodium falciparum [8], 1.7 in the series on Plasmodium falciparum [9] and 19.2 in the series with L6 [10].

For the compound `Clc1ccc2nc(NCCCNCCCNc3nc4ccc(Cl)cc4n4cccc34)c3cccn3c2c1`, the logD was determined as 3.16 in [1] and 5.06 in [2]. In addition, the half-maximal inhibitory concentration (IC50) with L6 [3] came out at 4810 nM; in the series on Plasmodium falciparum [4], 470 nM; in the series on Plasmodium falciparum [5] it was 1140 nM; in the series with Plasmodium falciparum [6], 790 nM. Further, the Ratio was 1600 in [7], 2.4 in the series with Plasmodium falciparum [8], 1.7 with Plasmodium falciparum [9] and 6.1 in the series with L6 [10].

For the compound `COc1ccc2nc(NCCCN3CCN(CCCNc4nc5ccc(OC)nc5n5cccc45)CC3)c3cccn3c2n1`, the figures for the logD in series [1] and in series [2] were 3.97 and 4.73, respectively. The compound further had a half-maximal inhibitory concentration (IC50) in the series with Plasmodium falciparum [5] of 600 nM. Also, the Ratio in series [7] came to 33000.

As for `CN(CCCNc1nc2ccc(Cl)cc2n2cccc12)CCCNc1nc2ccc(Cl)cc2n2cccc12`, the logD in [1] came out at 3.5; in [2], 4.44. In addition, the half-inhibitory concentration (IC50) in the series on L6 [3] is 4950 nM; in the series on Plasmodium falciparum [4], 400 nM; in the series with Plasmodium falciparum [5], 1010 nM; in the series with Plasmodium falciparum [6] it was 700 nM. For the same compound, the Ratio in [7] is 1800; in the series on Plasmodium falciparum [8], 2.5; in the series on Plasmodium falciparum [9] it was 1.8; in the series on L6 [10] it was 7.1.

Turning to `COc1ccc2c(c1)nc(NCCCN(C)CCCNc1nc3cc(OC)ccc3n3cccc13)c1cccn12`, the logD in [1] turned out to be 0.93; in series [2], 3.55. The IC50 in the series with L6 [3] amounted to 5740 nM; with Plasmodium falciparum [4] it was 50 nM; with Plasmodium falciparum [5], 110 nM; in the series with Plasmodium falciparum [6] it was 50 nM. Further, the Ratio was found to be 105000 in series [7], 2.2 with Plasmodium falciparum [8], 1 in the series on Plasmodium falciparum [9] and 106.3 in the series with L6 [10].

In turn, `c1cc2c(NCCCN3CCN(CCCNc4nc5ccsc5n5cccc45)CC3)nc3ccsc3n2c1` had an IC50 with Plasmodium falciparum [5] of 930 nM.

In the case of `CN(CCCNc1nc2ccccc2n2cccc12)CCCNc1nc2ccccc2n2cccc12`, the logD in series [1] came out at 1.56; in series [2], 4.12. In addition, the IC50 with L6 [3] was 6200 nM; with Plasmodium falciparum [4] it was 120 nM; in the series on Plasmodium falciparum [5], 480 nM; in the series with Plasmodium falciparum [6], 280 nM. Also, the Ratio came to 226000 in [7], 4 in the series with Plasmodium falciparum [8], 2.3 in the series with Plasmodium falciparum [9] and 22.1 in the series with L6 [10].
